{"source": "ChEMBL document CHEMBL5715950", "about": "“Characterization of molecular and cellular functions of the cyclin-dependent kinase CDK9 using a novel specific inhibitor” (Br J Pharmacol, 2014)", "key": {"[1]": {"target": "T1, Mitogen-activated protein kinase kinase kinase kinase 4 (Homo sapiens, UniProt O95819)", "assay": "Inhibition of MAP4K4 (unknown origin) incubated for 120 mins in presence of 33P-ATP by radiometric kinase assay"}, "[2]": {"target": "Cyclin-dependent kinase 9 (Mus musculus) (UniProt Q99J95)", "sequence (Q99J95 whole entry)": "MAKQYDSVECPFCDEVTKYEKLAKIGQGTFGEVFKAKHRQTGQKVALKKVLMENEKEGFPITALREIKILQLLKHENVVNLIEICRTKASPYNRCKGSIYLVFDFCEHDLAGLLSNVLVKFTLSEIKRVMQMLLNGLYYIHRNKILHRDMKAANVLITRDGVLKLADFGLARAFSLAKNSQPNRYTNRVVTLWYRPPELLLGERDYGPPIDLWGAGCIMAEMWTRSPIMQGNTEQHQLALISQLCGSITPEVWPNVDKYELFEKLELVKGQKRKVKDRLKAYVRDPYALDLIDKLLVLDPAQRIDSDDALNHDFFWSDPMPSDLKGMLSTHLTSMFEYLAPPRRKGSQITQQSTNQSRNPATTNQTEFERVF", "assay": "Inhibition of CDK9 in mouse Embryonic stem cell assessed as downregulation of MYC mRNA expression at 2.5 to 40 uM incubated for 90 mins by RT-qPCR analysis relative to control", "type": "cell-based", "details": "dose 2.5-40 µM"}, "HEK-293T": {"test_system": "HEK-293T", "assay": "Inhibition of transcription in human HEK293T cells nuclear extract fused with Gal4-VP16 at 10 uM in presence of ATP and MgCl2 by phosphorimaging analysis", "type": "functional, subcellular", "details": "Nucleus", "method_in_brief": "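In vitro transcription from the adenovirus core promoter (Gal-ML, 380 bp G-free cassette), soluble or bead-immobilised template, using HEK293T nuclear extract supplemented with recombinant Gal4-VP16. ATP 60 μM (low), 100 μM, or 500 μM (high); magnesium varied in one series. Transcripts quantified by phosphorimaging.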"}, "CDK6/cyclin D3": {"target": "CDK6/cyclin D3 (Homo sapiens, UniProt Q00534)", "sequence (P30281 whole entry)": "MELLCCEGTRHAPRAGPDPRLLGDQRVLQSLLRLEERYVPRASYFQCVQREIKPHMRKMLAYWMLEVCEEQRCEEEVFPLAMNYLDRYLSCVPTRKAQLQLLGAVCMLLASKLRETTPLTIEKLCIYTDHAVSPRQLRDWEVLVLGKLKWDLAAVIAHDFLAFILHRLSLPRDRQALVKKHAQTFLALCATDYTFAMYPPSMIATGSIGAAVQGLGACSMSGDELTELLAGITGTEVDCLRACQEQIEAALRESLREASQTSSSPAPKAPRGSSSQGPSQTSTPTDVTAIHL", "sequence (Q00534 whole entry)": "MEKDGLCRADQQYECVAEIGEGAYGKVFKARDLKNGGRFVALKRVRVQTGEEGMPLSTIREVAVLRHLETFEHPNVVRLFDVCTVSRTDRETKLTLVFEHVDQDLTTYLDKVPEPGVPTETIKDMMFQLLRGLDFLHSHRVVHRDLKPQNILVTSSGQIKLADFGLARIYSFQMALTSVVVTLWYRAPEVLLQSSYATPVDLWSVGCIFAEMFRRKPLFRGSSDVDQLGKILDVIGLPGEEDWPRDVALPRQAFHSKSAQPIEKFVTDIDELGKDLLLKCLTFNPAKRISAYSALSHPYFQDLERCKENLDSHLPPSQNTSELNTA", "assay": "Inhibition of CDK6/Cyclin D3 (unknown origin) using ULight MBP peptide as substrate in presence of ATP incubated for 1 hr by FRET based LANCE Ultra KinaSelect screen assay", "type": "protein-complex assay", "method_in_brief": "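Time-resolved FRET kinase assay with purified CDK-cyclin pairs. ULight MBP peptide substrate was 50 nM final. Buffer was 50 mM HEPES-KOH pH 7.5, 10 mM MgCl2, 1 mM EGTA and 2 mM DTT, with ATP at each kinase's KM (CDK2-cyclin A 3 μM). Reactions ran 1 h at room temperature, then 2 nM Eu-labelled anti-phospho antibody was added for detection. IC50 given as mean ± SD.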"}, "[3]": {"target": "Tyrosine-protein kinase ABL2 (Homo sapiens, UniProt P42684)", "sequence (P42684 whole entry)": "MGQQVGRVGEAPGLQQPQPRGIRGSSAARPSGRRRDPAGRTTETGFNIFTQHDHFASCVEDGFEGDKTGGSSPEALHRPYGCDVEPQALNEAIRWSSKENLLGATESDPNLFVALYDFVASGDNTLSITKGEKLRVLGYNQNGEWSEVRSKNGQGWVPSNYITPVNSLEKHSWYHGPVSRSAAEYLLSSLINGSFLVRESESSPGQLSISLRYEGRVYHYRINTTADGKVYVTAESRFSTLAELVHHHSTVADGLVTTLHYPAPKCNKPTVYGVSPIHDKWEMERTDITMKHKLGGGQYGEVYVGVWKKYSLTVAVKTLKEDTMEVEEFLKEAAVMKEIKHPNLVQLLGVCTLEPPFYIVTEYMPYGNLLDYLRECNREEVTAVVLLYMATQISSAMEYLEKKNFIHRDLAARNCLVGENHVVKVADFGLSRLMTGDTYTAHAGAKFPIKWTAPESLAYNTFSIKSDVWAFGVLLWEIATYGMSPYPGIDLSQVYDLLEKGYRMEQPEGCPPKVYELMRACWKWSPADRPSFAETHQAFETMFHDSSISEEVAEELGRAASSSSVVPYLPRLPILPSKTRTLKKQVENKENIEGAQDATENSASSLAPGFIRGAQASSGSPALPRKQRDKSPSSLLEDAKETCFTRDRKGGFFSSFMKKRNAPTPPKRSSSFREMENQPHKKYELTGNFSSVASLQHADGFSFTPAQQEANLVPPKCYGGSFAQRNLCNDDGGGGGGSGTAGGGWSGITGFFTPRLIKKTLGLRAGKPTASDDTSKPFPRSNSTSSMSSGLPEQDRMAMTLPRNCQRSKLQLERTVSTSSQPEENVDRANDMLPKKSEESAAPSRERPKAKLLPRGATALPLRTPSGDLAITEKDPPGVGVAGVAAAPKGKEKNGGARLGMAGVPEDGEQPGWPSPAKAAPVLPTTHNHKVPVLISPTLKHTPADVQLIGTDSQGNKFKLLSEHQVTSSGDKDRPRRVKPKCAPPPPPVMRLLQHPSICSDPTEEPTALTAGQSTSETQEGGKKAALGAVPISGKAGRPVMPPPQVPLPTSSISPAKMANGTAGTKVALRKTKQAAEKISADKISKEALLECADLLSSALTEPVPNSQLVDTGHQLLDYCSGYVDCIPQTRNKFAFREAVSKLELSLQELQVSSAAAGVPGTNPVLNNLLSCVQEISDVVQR", "assay": "Inhibition of ABL2 (unknown origin) incubated for 120 mins in presence of 33P-ATP by radiometric kinase assay", "method_in_brief": "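Radiometric panel assay, 10-dose mode: serial dilutions from […], in duplicate, at 1 μM ATP. Incubated 120 min at room temperature, then spotted on P81 paper, acid-washed and counted. Values are means.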"}, "[4]": {"target": "T1, Mitogen-activated protein kinase kinase kinase kinase 4", "assay": "Inhibition of MAP4K4 (unknown origin) assessed as residual activity at 10 uM incubated for 120 mins in presence of 33P-ATP by radiometric kinase assay relative to control"}, "HCT 116 TP53(-/-)": {"test_system": "HCT 116 TP53(-/-)", "assay": "Induction of apoptosis in human HCT116-p53-null cells at 10 uM incubated for 24 hrs by Annexin V-FITC/PI staining based flow cytometric analysis", "type": "functional, cell-based", "method_in_brief": "(§1)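 Cells grown at 37°C, 5% CO2 (A549, HeLa, MCF7 in DMEM high glucose; HCT116 in McCoy's 5A; THP1 and primary AML M4 apheresis blasts in RPMI1640), exposed to inhibitor or DMSO for 24 h. Apoptotic fraction by flow cytometry after annexin V-fluorescein/propidium iodide double staining. Means ± SD of three biological replicates; AML blasts from one patient, three technical replicates. Student's t-test versus DMSO/untreated.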"}, "A549": {"test_system": "A549", "assay": "Induction of apoptosis in human A549 cells at 10 uM incubated for 24 hrs by Annexin V-FITC/PI staining based flow cytometric analysis", "type": "functional, cell-based", "method_in_brief": "as §1"}, "[5]": {"assay": "Transcription level in human HeLa cells nuclear extract fused with Gal4-VP16 at 10 uM in presence of ATP by phosphorimaging analysis relative to control"}, "p53HCT116": {"test_system": "p53HCT116", "assay": "Induction of apoptosis in human p53HCT116 cells at 10 uM incubated for 24 hrs by Annexin V-FITC/PI staining based flow cytometric analysis", "type": "functional, cell-based", "method_in_brief": "as §1"}, "[6]": {"target": "Glycogen synthase kinase-3 alpha (Homo sapiens, UniProt P49840)", "sequence (P49840 whole entry)": "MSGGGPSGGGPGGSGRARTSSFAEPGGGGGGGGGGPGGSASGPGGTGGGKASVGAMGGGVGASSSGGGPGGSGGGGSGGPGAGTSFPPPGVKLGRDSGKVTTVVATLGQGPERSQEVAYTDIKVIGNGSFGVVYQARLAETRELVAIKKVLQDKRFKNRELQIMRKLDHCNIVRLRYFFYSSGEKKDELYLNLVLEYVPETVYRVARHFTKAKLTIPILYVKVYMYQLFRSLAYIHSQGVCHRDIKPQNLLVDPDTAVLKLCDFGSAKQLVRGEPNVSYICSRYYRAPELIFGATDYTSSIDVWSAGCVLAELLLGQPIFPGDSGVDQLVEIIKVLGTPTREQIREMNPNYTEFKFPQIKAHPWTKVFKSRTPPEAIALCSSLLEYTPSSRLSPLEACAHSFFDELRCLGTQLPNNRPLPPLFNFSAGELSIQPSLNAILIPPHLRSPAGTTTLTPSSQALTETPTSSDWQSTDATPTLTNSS", "assay": "Inhibition of GSK3A (unknown origin) incubated for 120 mins in presence of 33P-ATP by radiometric kinase assay"}, "[7]": {"target": "Cyclin-dependent kinase 9 (Homo sapiens) (UniProt P50750)", "sequence (P50750 whole entry)": "as the sequence (Q99J95 whole entry) above, with T17S, K37R, Q40K, K258N, F262Y counted along it", "assay": "Inhibition of CDK9 in human A549 cells assessed as downregulation of GAPDH mRNA expression at 1 to 10 uM incubated for 90 mins by RT-qPCR analysis relative to control", "type": "cell-based", "details": "dose 1-10 µM"}}, "note": "Active and inactive are the calls of the source. The calls are words filed in the database; no cut-off is given here.", "data": [{"smiles": "COc1ccccc1-c1cc(Nc2cccc(NS(C)(=O)=O)c2)ncn1", "values": [{"measurement": "IC50", "setting": "[1]", "result": 820, "unit": "nM"}, {"measurement": "inhibition", "setting": "[2]", "result": "Active"}, {"measurement": "inhibition", "setting": "HEK-293T", "result": "inactive"}, {"measurement": "IC50", "setting": "CDK6/cyclin D3", "result": "> 10000", "unit": "nM"}, {"measurement": "IC50", "setting": "[3]", "result": 3640, "unit": "nM"}, {"measurement": "Activity", "setting": "[4]", "result": 17.5, "unit": "%"}, {"measurement": "Activity", "setting": "HCT 116 TP53(-/-)", "result": "Active"}, {"measurement": "Activity", "setting": "A549", "result": "Active"}, {"measurement": "level, % of control at 10 µM", "setting": "[5]", "result": 20, "unit": "%"}, {"measurement": "Activity", "setting": "p53HCT116", "result": "Active"}, {"measurement": "IC50", "setting": "[6]", "result": 1460, "unit": "nM"}, {"measurement": "inhibition", "setting": "[7]", "result": 50, "unit": "%"}]}]}
